Laboratory results published in ChEMBL document CHEMBL2203110, “Inhibition of HIV-1 capsid assembly: optimization of the antiviral potency by site selective modifications at N1, C2 and C16 of a 5-(5-furan-2-yl-pyrazol-1-yl)-1H-benzimidazole scaffold” (Bioorg Med Chem Lett, 2012).
pEC50, pIC50: −log10 of the molar value.

Columns and labels:
[1] = Permeability of the compound across human Caco2 cells; type: ADME, cell-based; conditions: Caco-2, read-out: permeability
[2] = Half life in rat liver microsomes; type: ADME, Microsome
[3] = Half life in human liver microsomes; type: ADME, Microsome
[4] = target: T1, Structural capsid protein (Human immunodeficiency virus 1, UniProt Q76129); assay: Inhibition of HIV1 capsid protein binding to fluorescein labeled 3-(5-(3-ethyl-5-(5-methylfuran-2-yl)-1H-pyrazol-1-yl)-1-((6-oxo-1,6-dihydropyridin-3-yl)methyl)-1H-benzo[d]imidazol-2-yl)-4-hydroxybenzoic acid after 15 mins by fluorescence polarization assay
T1 sequence (Q76129 whole entry): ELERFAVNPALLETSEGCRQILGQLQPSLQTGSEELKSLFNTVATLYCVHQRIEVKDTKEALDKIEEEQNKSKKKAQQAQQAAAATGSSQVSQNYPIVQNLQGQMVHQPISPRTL
How it was run: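 CA-NC protein (40 nM) mixed with 40 nM fluorescein probe plus serially diluted compounds in Tris pH 8.0, 100 mM NaCl, CHAPS, DTT buffer with 2% DMSO before mixing. 15 min incubation, then fluorescence polarization read. Wells without compound defined 0% displacement; probe-only wells defined 100%.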

[5] = test system: Human immunodeficiency virus 1; assay: Antiviral activity against HIV1; type: functional, organism-based
How it was run: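 Cell-based HIV-1 replication assay. EC50 is the concentration that inhibits virus replication by 50%.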

[6] = target: T1, Structural capsid protein; assay: Inhibition of HIV1 capsid protein assembly using 5'-fluorescein-labeled (TG)25 oligonucleotide after 2 hrs by fluorometry-based capsid disassembly assay
How it was run: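 Biotin-(TG)25 oligonucleotide (25 nM, overnight) immobilized on neutravidin wells; CA-NC (2 µM) assembled with 100 nM 5'-fluorescein (TG)25 in Tris pH 8.0/NaCl/ZnSO4/CHAPS/BSA/DTT buffer, 2 h RT, washed. Serially diluted compounds (buffer + 0.125% DMSO) added 2 h RT; washes, SDS release, captured fluorescence read. Ten-point curves fitted; IC50 = concentration giving 50% disassembly.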

Row | Compound | Papp [1] | half-life [2] | half-life [3] | pIC50 [4] | pEC50 [5] | pIC50 [6]
1 | CCc1cc(-c2ccc(C(F)(F)F)o2)n(-c2ccc3c(c2)nc(-c2cc(C(=O)N4CCCC4)ccc2O)n3Cc2cc(C)c(=O)n(C)c2)n1 | 7.2 ×10⁻⁶ cm/s | 18 min | 10 min | 7.17 | 7.57 | 
2 | CCc1cc(-c2ccc(C)o2)n(-c2ccc3c(c2)nc(-c2ccccc2O)n3Cc2ccc(OC)c(O)c2)n1 |  |  |  |  | 5.19 | 6.39
3 | CCc1cc(-c2ccc(C)o2)n(-c2ccc3c(c2)nc(-c2cc(F)ccc2O)n3Cc2ccc(OC)c(O)c2)n1 |  |  |  |  | 5.00 | 6.55
4 | CCc1cc(-c2ccc(C)o2)n(-c2ccc3c(c2)nc(-c2cc(C(=O)O)ccc2O)n3Cc2ccc(OC)c(O)c2)n1 |  |  |  | 6.26 | 5.21 | 7.06
5 | CCc1cc(-c2ccc(C)o2)n(-c2ccc3c(c2)nc(-c2cc(C(=O)N(C)C)ccc2O)n3Cc2ccc(OC)c(O)c2)n1 |  |  |  |  | 6.20 | 6.92
6 | CCc1cc(-c2ccc(C)o2)n(-c2ccc3c(c2)nc(-c2ccccc2O)n3Cc2ccc(=O)[nH]c2)n1 |  |  |  | 6.16 | 6.59 | 7.26
7 | CCc1cc(-c2ccc(C)o2)n(-c2ccc3c(c2)nc(-c2cc(F)ccc2O)n3Cc2ccc(=O)[nH]c2)n1 |  |  |  |  | 6.59 | 7.39
8 | CCc1cc(-c2ccc(C)o2)n(-c2ccc3c(c2)nc(-c2cc(C(=O)O)ccc2O)n3Cc2ccc(=O)[nH]c2)n1 |  |  |  | 6.19 | < 4.34 | 7.25
9 | CCc1cc(-c2ccc(C)o2)n(-c2ccc3c(c2)nc(-c2cc(C(=O)N(C)C)ccc2O)n3Cc2ccc(=O)[nH]c2)n1 |  |  |  | 7.36 | 6.23 | 7.31
10 | CCc1cc(-c2ccc(C(F)(F)F)o2)n(-c2ccc3c(c2)nc(-c2cc(C(=O)N(C)C)ccc2O)n3Cc2ccc(=O)[nH]c2)n1 |  |  |  | 7.23 | 7.04 | 
11 | CCc1cc(-c2ccc(C(F)(F)F)o2)n(-c2ccc3c(c2)nc(-c2cc(C(=O)N4CCCC4)ccc2O)n3Cc2ccc(=O)[nH]c2)n1 | 0.19 ×10⁻⁶ cm/s | 45 min | 30 min | 7.21 | 7.21 | 
12 | CCc1cc(-c2ccc(C(F)(F)F)o2)n(-c2ccc3c(c2)nc(-c2cc(C(=O)N4CCCC4)ccc2O)n3Cc2c[nH]c(=O)c(C)c2)n1 | 6.8 ×10⁻⁶ cm/s | 25 min | 11 min | 7.42 | 7.55 | 
13 | Cc1cc(-c2ccco2)n(-c2ccc3c(c2)nc(COc2ccc(C(=N)N)cc2)n3C)n1 |  |  |  |  | 4.55 | 5.22
14 | CCc1cc(-c2ccc(C)o2)n(-c2ccc3c(c2)nc(-c2ccc(C(N)=O)cc2)n3CC2CC2)n1 |  |  |  |  | 5.46 | 6.00
15 | CCc1cc(-c2ccc(C)o2)n(-c2ccc3c(c2)nc(-c2ccc(C(N)=O)cc2)n3Cc2cccnc2)n1 |  |  |  |  | 5.59 | 6.44
16 | CCc1cc(-c2ccc(C)o2)n(-c2ccc3c(c2)nc(-c2ccc(C(N)=O)cc2)n3Cc2ccc(OC)c(O)c2)n1 |  |  |  |  | 6.19 | 6.10
17 | CCc1cc(-c2ccc(C)o2)n(-c2ccc3c(c2)nc(-c2ccc(C(N)=O)cc2)n3Cc2ccc(OC)nc2)n1 |  |  |  |  | 5.46 | 6.08
18 | CCc1cc(-c2ccc(C)o2)n(-c2ccc3c(c2)nc(-c2ccc(C(N)=O)cc2)n3Cc2ccc(=O)[nH]c2)n1 |  |  |  |  | 4.89 | 6.77
